Legend:
Staphylococcus aureus [1] = test: Antibacterial activity against methicillin-susceptible Staphylococcus aureus using 5x10^5 CFU/ml standard inoculum assessed as bacterial growth inhibition at 32 ug/ml; type: functional; design: scale not given: the % may be the effect or the level left
Summary of the method: (§1)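 98 MSSA clinical isolates from skin/soft tissue infection, hospital-acquired pneumonia, endocarditis and haemodialysis bacteraemia; testers were blinded to clinical data. Broth microdilution in cation-adjusted Mueller-Hinton II broth per CLSI, with inocula of ~5×10^4, 5×10^5, 5×10^6 or 5×10^7 CFU/ml. Inocula were set by optical density and spot-checked by CFU counts. Plates were read at 24 h. Values are the percentage of strains inhibited at each concentration.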

[2] = Drug level in bone of methicillin-susceptible Staphylococcus aureus infected human after 60 mins; type: ADME, tissue-based, Bone element; conditions: read-out: Drug uptake
Staphylococcus aureus [3] = test: Antibacterial activity against methicillin-susceptible Staphylococcus aureus using 5x10^7 CFU/ml high inoculum assessed as bacterial growth inhibition at 32 ug/ml; type: functional; design: scale not given: the % may be the effect or the level left; summary of the method: as §1
Staphylococcus aureus [4] = test: Antibacterial activity against methicillin-susceptible Staphylococcus aureus using 5x10^5 CFU/ml standard inoculum assessed as bacterial growth inhibition at 16 ug/ml; type: functional; design: scale not given: the % may be the effect or the level left; summary of the method: as §1
Staphylococcus aureus [5] = test: Antibacterial activity against methicillin-susceptible Staphylococcus aureus using 5x10^5 CFU/ml standard inoculum assessed as bacterial growth inhibition at 64 ug/ml; type: functional; design: scale not given: the % may be the effect or the level left; summary of the method: as §1
Staphylococcus aureus [6] = test: Antibacterial activity against methicillin-susceptible Staphylococcus aureus using 5x10^5 CFU/ml standard inoculum assessed as bacterial growth inhibition at >= 128 ug/ml; type: functional; design: scale not given: the % may be the effect or the level left; summary of the method: as §1
Staphylococcus aureus [7] = test: Antibacterial activity against methicillin-susceptible Staphylococcus aureus using 5x10^5 CFU/ml standard inoculum assessed as bacterial growth inhibition at <= […] ug/ml; type: functional; design: scale not given: the % may be the effect or the level left
Staphylococcus aureus [8] = test: Antibacterial activity against methicillin-susceptible Staphylococcus aureus using 5x10^7 CFU/ml high inoculum assessed as bacterial growth inhibition at 2 ug/ml; type: functional; design: scale not given: the % may be the effect or the level left; summary of the method: as §1
Staphylococcus aureus [9] = test: Antibacterial activity against methicillin-susceptible Staphylococcus aureus using 5x10^4 CFU/ml low inoculum assessed as bacterial growth inhibition at 2 ug/ml; type: functional; design: scale not given: the % may be the effect or the level left; summary of the method: as §1
Staphylococcus aureus [10] = test: Antibacterial activity against methicillin-susceptible Staphylococcus aureus using 5x10^4 CFU/ml low inoculum assessed as bacterial growth inhibition at 64 ug/ml; type: functional; design: scale not given: the % may be the effect or the level left; summary of the method: as §1
[11] = Drug level in human serum at 1 g, iv after 4 hrs; type: ADME, organism-based; conditions: read-out: Drug uptake
Staphylococcus aureus [12] = test: Antibacterial activity against methicillin-susceptible Staphylococcus aureus using 5x10^6 CFU/ml intermediate inoculum assessed as bacterial growth inhibition at 16 ug/ml; type: functional; design: scale not given: the % may be the effect or the level left; summary of the method: as §1
Staphylococcus aureus [13] = test: Antibacterial activity against methicillin-susceptible Staphylococcus aureus using 5x10^4 CFU/ml low inoculum assessed as bacterial growth inhibition at 32 ug/ml; type: functional; design: scale not given: the % may be the effect or the level left; summary of the method: as §1
Staphylococcus aureus [14] = test: Antibacterial activity against methicillin-susceptible Staphylococcus aureus using 5x10^6 CFU/ml intermediate inoculum assessed as bacterial growth inhibition at 32 ug/ml; type: functional; design: scale not given: the % may be the effect or the level left; summary of the method: as §1
Staphylococcus aureus [15] = test: Antibacterial activity against methicillin-susceptible Staphylococcus aureus using 5x10^7 CFU/ml high inoculum assessed as bacterial growth inhibition at >= 128 ug/ml; type: functional; design: scale not given: the % may be the effect or the level left; summary of the method: as §1
Staphylococcus aureus [16] = test: Antibacterial activity against methicillin-susceptible Staphylococcus aureus using 5x10^5 CFU/ml standard inoculum assessed as bacterial growth inhibition at 4 ug/ml; type: functional; design: scale not given: the % may be the effect or the level left; summary of the method: as §1
Staphylococcus aureus [17] = test: Antibacterial activity against methicillin-susceptible Staphylococcus aureus using 5x10^6 CFU/ml intermediate inoculum assessed as bacterial growth inhibition at <= […] ug/ml; type: functional; design: scale not given: the % may be the effect or the level left
Staphylococcus aureus [18] = test: Antibacterial activity against methicillin-susceptible Staphylococcus aureus using 5x10^4 CFU/ml low inoculum assessed as bacterial growth inhibition at 8 ug/ml; type: functional; design: scale not given: the % may be the effect or the level left; summary of the method: as §1
Staphylococcus aureus [19] = test: Antibacterial activity against methicillin-susceptible Staphylococcus aureus using 5x10^6 CFU/ml intermediate inoculum assessed as bacterial growth inhibition at 64 ug/ml; type: functional; design: scale not given: the % may be the effect or the level left; summary of the method: as §1
Staphylococcus aureus [20] = test: Antibacterial activity against methicillin-susceptible Staphylococcus aureus using 5x10^6 CFU/ml intermediate inoculum assessed as bacterial growth inhibition at >= 128 ug/ml; type: functional; design: scale not given: the % may be the effect or the level left; summary of the method: as §1
Staphylococcus aureus [21] = test: Antibacterial activity against methicillin-susceptible Staphylococcus aureus using 5x10^4 CFU/ml low inoculum assessed as bacterial growth inhibition at >= 128 ug/ml; type: functional; design: scale not given: the % may be the effect or the level left; summary of the method: as §1
Staphylococcus aureus [22] = test: Antibacterial activity against methicillin-susceptible Staphylococcus aureus using 5x10^7 CFU/ml high inoculum assessed as bacterial growth inhibition at 8 ug/ml; type: functional; design: scale not given: the % may be the effect or the level left; summary of the method: as §1
Staphylococcus aureus [23] = test: Antibacterial activity against methicillin-susceptible Staphylococcus aureus using 5x10^5 CFU/ml standard inoculum assessed as bacterial growth inhibition at 8 ug/ml; type: functional; design: scale not given: the % may be the effect or the level left; summary of the method: as §1
Staphylococcus aureus [24] = test: Antibacterial activity against methicillin-susceptible Staphylococcus aureus using 5x10^6 CFU/ml intermediate inoculum assessed as bacterial growth inhibition at 2 ug/ml; type: functional; design: scale not given: the % may be the effect or the level left; summary of the method: as §1
Staphylococcus aureus [25] = test: Antibacterial activity against methicillin-susceptible Staphylococcus aureus using 5x10^5 CFU/ml standard inoculum assessed as bacterial growth inhibition at 2 ug/ml; type: functional; design: scale not given: the % may be the effect or the level left; summary of the method: as §1
Staphylococcus aureus [26] = test: Antibacterial activity against methicillin-susceptible Staphylococcus aureus using 5x10^7 CFU/ml high inoculum assessed as bacterial growth inhibition at 4 ug/ml; type: functional; design: scale not given: the % may be the effect or the level left; summary of the method: as §1
Staphylococcus aureus [27] = test: Antibacterial activity against methicillin-susceptible Staphylococcus aureus using 5x10^7 CFU/ml high inoculum assessed as bacterial growth inhibition at 64 ug/ml; type: functional; design: scale not given: the % may be the effect or the level left; summary of the method: as §1
Staphylococcus aureus [28] = test: Antibacterial activity against methicillin-susceptible Staphylococcus aureus using 5x10^7 CFU/ml high inoculum assessed as bacterial growth inhibition at <= […] ug/ml; type: functional; design: scale not given: the % may be the effect or the level left
Staphylococcus aureus [29] = test: Antibacterial activity against methicillin-susceptible Staphylococcus aureus using 5x10^6 CFU/ml intermediate inoculum assessed as bacterial growth inhibition at 8 ug/ml; type: functional; design: scale not given: the % may be the effect or the level left; summary of the method: as §1
Staphylococcus aureus [30] = test: Antibacterial activity against methicillin-susceptible Staphylococcus aureus using 5x10^4 CFU/ml low inoculum assessed as bacterial growth inhibition at 16 ug/ml; type: functional; design: scale not given: the % may be the effect or the level left; summary of the method: as §1
Staphylococcus aureus [31] = test: Antibacterial activity against methicillin-susceptible Staphylococcus aureus using 5x10^4 CFU/ml low inoculum assessed as bacterial growth inhibition at 4 ug/ml; type: functional; design: scale not given: the % may be the effect or the level left; summary of the method: as §1
Staphylococcus aureus [32] = test: Antibacterial activity against methicillin-susceptible Staphylococcus aureus using 5x10^4 CFU/ml low inoculum assessed as bacterial growth inhibition at <= […] ug/ml; type: functional; design: scale not given: the % may be the effect or the level left
Staphylococcus aureus [33] = test: Antibacterial activity against methicillin-susceptible Staphylococcus aureus using 5x10^7 CFU/ml high inoculum assessed as bacterial growth inhibition at 16 ug/ml; type: functional; design: scale not given: the % may be the effect or the level left; summary of the method: as §1
Staphylococcus aureus [34] = test: Antibacterial activity against methicillin-susceptible Staphylococcus aureus using 5x10^6 CFU/ml intermediate inoculum assessed as bacterial growth inhibition at 4 ug/ml; type: functional; design: scale not given: the % may be the effect or the level left; summary of the method: as §1

In the case of Cc1nnc(SCC2=C(C(=O)O)N3C(=O)[C@@H](NC(=O)Cn4cnnn4)[C@H]3SC2)s1 [CEFAZOLIN], the Activity (Staphylococcus aureus [1]) is reported as 0%, the concentration at 1 h [2] is reported as 6900 ng/mL and the Activity (Staphylococcus aureus [3]) is reported as 9%. For the same molecule, the Activity (Staphylococcus aureus [4]) was 0%, the Activity (Staphylococcus aureus [5]) was 0% and the Activity (Staphylococcus aureus [6]) was 0%. For the same molecule, the Activity (Staphylococcus aureus [7]) was 89%, the Activity (Staphylococcus aureus [8]) was 12% and the Activity (Staphylococcus aureus [9]) was 0%. It also gave an Activity (Staphylococcus aureus [10]) of 0%, a concentration at 4 h [11] of 17000 ng/mL and an Activity (Staphylococcus aureus [12]) of 2%. It also gave an Activity (Staphylococcus aureus [13]) of 0%, an Activity (Staphylococcus aureus [14]) of 1% and an Activity (Staphylococcus aureus [15]) of 2%. It also gave an Activity (Staphylococcus aureus [16]) of 6%, an Activity (Staphylococcus aureus [17]) of 33% and an Activity (Staphylococcus aureus [18]) of 0%. The Activity (Staphylococcus aureus [19]) was 3%, the Activity (Staphylococcus aureus [20]) was 0% and the Activity (Staphylococcus aureus [21]) was 0%. For the same molecule, the Activity (Staphylococcus aureus [22]) was 24%, the Activity (Staphylococcus aureus [23]) was 0% and the Activity (Staphylococcus aureus [24]) was 50%. The Activity (Staphylococcus aureus [25]) was 5%, the Activity (Staphylococcus aureus [26]) was 20% and the Activity (Staphylococcus aureus [27]) was 3%. The Activity (Staphylococcus aureus [28]) was 23%, the Activity (Staphylococcus aureus [29]) was 2% and the Activity (Staphylococcus aureus [30]) was 0%. The Activity (Staphylococcus aureus [31]) was 0%, the Activity (Staphylococcus aureus [32]) was 100% and the Activity (Staphylococcus aureus [33]) was 5%. For the same molecule, the Activity (Staphylococcus aureus [34]) was 8%.

From ChEMBL document CHEMBL1649557 (Antimicrob Agents Chemother, 2009)
